PMC4698108 (Mucosal immunology, 2015)

What was measured:
[1] = tested on: HLA-DP2 variants with substitutions at positions 26, 68 and 69 of the β-chain; type: cell-based, human
Method in brief: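 Human AV22 and murine Vβ6⁺ transfectomas were given BeSO₄ presented by fibroblasts expressing wild-type HLA-DP2 or β-chain variants carrying alanine, glutamine or lysine at positions 26, 68 or 69. Be-induced IL-2 (pg/ml) was measured by ELISA.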

[2] = tested on: Vβ6+ CD4+ T cells in lung and BAL; assay: TCR Vβ6 expression on CD4+ T cells after BeO exposure; type: in vivo, HLA-DP2 Tg FVB/N mice
Method in brief: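 HLA-DP2 Tg FVB/N mice, 6–8 weeks old, were anesthetized with isoflurane and given 100 μg BeO by oropharyngeal aspiration on days 0, 1, 2, 14, 15, 18 and 19, then sacrificed on day 21. BAL used three 0.5 ml PBS instillations, pooled from 20 mice. Lungs were collagenase-digested (1 mg/ml, 30 min, 37°C). Cells were stained with a seven-mAb anti-Vβ panel, and small versus blasting lymphocytes were gated by forward/side scatter.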

[3] = BAL cells pooled from 20 BeO-exposed HLA-DP2 Tg mice

Row | SMILES | Be-induced IL-2 secretion with the EA68 HLA-DP2 β-chain variant ([1]; AV22 transfectoma (Figure 4B)) | Be-induced IL-2 secretion with amino acid substitutions at positions 26, 68 and 69 of the HLA-DP2 β-chain ([1]; human TCR AV22 and five murine T cell transfectomas, alanine, glutamine or lysine substitutions (Figure 4B)) | frequency of CD4+ T cells expressing Vβ6, blasting (large forward scatter) T cells [2, 3] | frequency of CD4+ T cells expressing Vβ6, small lymphocyte gate [2, 3] | percentage of BAL CD4+ T cells expressing Vβ6 ([2]; BAL of BeO-exposed mice, overall value given in text, unexposed lung 11.1%)
1 | O=S(=O)([O-])[O-].[Be+2] [BeSO4] | partial reduction in IL-2 secretion | abrogated Be-induced IL-2 secretion |  |  | 
2 | [Be]=[O] [BeO, Be oxide] |  |  | 22.5% | 13.7% | 16.8%
